Experimental data as given in ChEMBL document CHEMBL5260840 (J Med Chem, 2019).
Active and inactive are the calls of the source. The rule behind the calls is not given here.

Legend:
[1] = molecular target: Von Hippel-Lindau disease tumor suppressor/Elongin B/Elongin C (Homo sapiens) (UniProt P40337+Q15370+Q15369); experiment: Negative co-operative binding affinity to 6His-tagged human VHL/ElonginC/ElonginB expressed in Escherichia coli BL21 (DE3) cells assessed as total gibb's free energy change in the presence of BRD9-BD as complex with compound by ITC analysis
[2] = molecular target: T1, von Hippel-Lindau disease tumor suppressor/Bromodomain-containing protein 7 (Homo sapiens) (UniProt Q9NPI1+P40337); experiment: PROTAC activity at VHL/BRD7 in human Ri-1 cells assessed as remaining BRD7 protein level at 100 nM incubated for 4 hrs by Western blot analysis relative to control; assay type: cell-based
Procedure, shortened: (§1)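 Ri-1 cells exposed to compound for the stated time before harvest; BRD9, BRD7 and β-actin measured by Western blot, band intensities quantified and set against DMSO-treated control.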

[3] = molecular target: T2, von Hippel-Lindau disease tumor suppressor/Bromodomain-containing protein 9 (Homo sapiens) (UniProt Q9H8M2+P40337); experiment: PROTAC activity at VHL/BRD9 in human Ri-1 cells assessed as remaining BRD9 protein level at 100 nM incubated for 48 hrs by Western blot analysis relative to control; assay type: cell-based; procedure, shortened: as §1
[4] = molecular target: T1, von Hippel-Lindau disease tumor suppressor/Bromodomain-containing protein 7 (Homo sapiens); experiment: PROTAC activity at VHL/BRD7 in human Ri-1 cells assessed as remaining BRD7 protein level at 100 nM incubated for 30 mins by Western blot analysis relative to control; assay type: cell-based; procedure, shortened: as §1
[5] = molecular target: T1, von Hippel-Lindau disease tumor suppressor/Bromodomain-containing protein 7 (Homo sapiens); experiment: PROTAC activity at VHL/BRD7 in human Ri-1 cells assessed as remaining BRD7 protein level at 10000 nM incubated for 2 hrs by Western blot analysis relative to control; assay type: cell-based; procedure, shortened: as §1
[6] = molecular target: T1, von Hippel-Lindau disease tumor suppressor/Bromodomain-containing protein 7 (Homo sapiens); experiment: PROTAC activity at VHL/BRD7 in human Ri-1 cells assessed as BRD7 protein degradation at 100 nM incubated for 4 hrs by MS proteomics analysis; assay type: cell-based
[7] = molecular target: T2, von Hippel-Lindau disease tumor suppressor/Bromodomain-containing protein 9 (Homo sapiens); experiment: PROTAC activity at VHL/BRD9 in human Ri-1 cells assessed as remaining BRD9 protein level at 1 nM incubated for 8 hrs by Western blot analysis relative to control; assay type: cell-based; procedure, shortened: as §1
[8] = molecular target: T2, von Hippel-Lindau disease tumor suppressor/Bromodomain-containing protein 9 (Homo sapiens); experiment: PROTAC activity at VHL/BRD9 in human Ri-1 cells assessed as remaining BRD9 protein level at 10 nM incubated for 4 hrs by Western blot analysis relative to control; assay type: cell-based; procedure, shortened: as §1
[9] = molecular target: T1, von Hippel-Lindau disease tumor suppressor/Bromodomain-containing protein 7 (Homo sapiens); experiment: PROTAC activity at VHL/BRD7 in human Ri-1 cells assessed as remaining BRD7 protein level at 100 nM incubated for 24 hrs by Western blot analysis relative to control; assay type: cell-based; procedure, shortened: as §1
A204 = experiment: Antiproliferative activity against human A204 cells assessed as inhibition of cell growth incubated for 7 days by CellTiterGlo assay; assay type: functional, cell-based; details: A204, 168 h
[10] = molecular target: T1, von Hippel-Lindau disease tumor suppressor/Bromodomain-containing protein 7 (Homo sapiens); experiment: PROTAC activity at VHL/BRD7 in human HeLa cells assessed as remaining BRD7 protein level at 1 uM incubated for 4 hrs by Western blot analysis relative to control; assay type: cell-based
[11] = molecular target: T1, von Hippel-Lindau disease tumor suppressor/Bromodomain-containing protein 7 (Homo sapiens); experiment: PROTAC activity at VHL/BRD7 in human Ri-1 cells assessed as remaining BRD7 protein level at 10 nM incubated for 48 hrs by Western blot analysis relative to control; assay type: cell-based; procedure, shortened: as §1
[12] = molecular target: T1, von Hippel-Lindau disease tumor suppressor/Bromodomain-containing protein 7 (Homo sapiens); experiment: PROTAC activity at VHL/BRD7 in human Ri-1 cells assessed as BRD7 protein degradation in the presence of MLN4924 by Western blot analysis; assay type: cell-based
[13] = molecular target: T2, von Hippel-Lindau disease tumor suppressor/Bromodomain-containing protein 9 (Homo sapiens); experiment: PROTAC activity at VHL/BRD9 in human Ri-1 cells assessed as BRD9 protein degradation in the presence of MLN4924 by Western blot analysis; assay type: cell-based; procedure, shortened: as §1
[14] = molecular target: T2, von Hippel-Lindau disease tumor suppressor/Bromodomain-containing protein 9 (Homo sapiens); experiment: PROTAC activity at VHL/BRD9 in human Ri-1 cells assessed as remaining BRD9 protein level at 10 nM incubated for 1 hrs by Western blot analysis relative to control; assay type: cell-based; procedure, shortened: as §1
[15] = molecular target: T1, von Hippel-Lindau disease tumor suppressor/Bromodomain-containing protein 7 (Homo sapiens); experiment: PROTAC activity at VHL/BRD7 in human Ri-1 cells assessed as remaining BRD7 protein level at 10 nM incubated for 2 hrs by Western blot analysis relative to control; assay type: cell-based
[16] = molecular target: T1, von Hippel-Lindau disease tumor suppressor/Bromodomain-containing protein 7 (Homo sapiens); experiment: PROTAC activity at VHL/BRD7 in human Ri-1 cells assessed as BRD7 protein degradation in the presence of MG132 by Western blot analysis; assay type: cell-based
[17] = Stability in mouse plasma at 10 uM measured upto 180 mins by UPLC-MS/MS analysis; assay type: ADME, cell-free; details: 3 h
[18] = Stability in CD-1 mouse liver microsomes at 0.5 uM measured upto 30 mins in the presence of NADPH; assay type: ADME, Microsome; details: 0.5 h
[19] = molecular target: T2, von Hippel-Lindau disease tumor suppressor/Bromodomain-containing protein 9 (Homo sapiens); experiment: PROTAC activity at VHL/BRD9 in human Ri-1 cells assessed as BRD9 protein degradation at 100 nM incubated for 4 hrs by MS proteomics analysis; assay type: cell-based
Procedure, shortened: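 RI-1 cells treated in triplicate with compound (100 nM) or DMSO for 4 h; whole-cell proteome quantified by MS (6273 proteins), fold change versus control with t-test P-values.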

[20] = molecular target: T1, von Hippel-Lindau disease tumor suppressor/Bromodomain-containing protein 7 (Homo sapiens); experiment: PROTAC activity at VHL/HiBiT-tagged BRD7 expressed in HEK293 assessed as BRD7 ubiquitination at 1 uM measured upto 60 mins by NanoBRET assay; assay type: cell-based
[21] = molecular target: T2, von Hippel-Lindau disease tumor suppressor/Bromodomain-containing protein 9 (Homo sapiens); experiment: PROTAC activity at VHL/BRD9 in human Ri-1 cells assessed as remaining BRD9 protein level at 10 nM incubated for 8 hrs by Western blot analysis relative to control; assay type: cell-based; procedure, shortened: as §1
[22] = Kinetic aqueous solubility of the compound by laser nephelometry; assay type: physicochemical; details: read-out: Kinetic_solubility
Procedure, shortened: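 Laser nephelometry. DMSO stocks serially diluted from 10 mM to 0.5 mM, then mixed into water to give final 250–12 µM with 2.5% final DMSO. Triplicate aliquots read immediately.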

[23] = molecular target: T2, von Hippel-Lindau disease tumor suppressor/Bromodomain-containing protein 9 (Homo sapiens); experiment: PROTAC activity at VHL/BRD9 in human Ri-1 cells assessed as remaining BRD9 protein level at 1 nM incubated for 2 hrs by Western blot analysis relative to control; assay type: cell-based; procedure, shortened: as §1
[24] = molecular target: T1, von Hippel-Lindau disease tumor suppressor/Bromodomain-containing protein 7 (Homo sapiens); experiment: PROTAC activity at VHL/BRD7 in human Ri-1 cells assessed as remaining BRD7 protein level at 100 nM incubated for 1 hrs by Western blot analysis relative to control; assay type: cell-based; procedure, shortened: as §1
[25] = molecular target: T2, von Hippel-Lindau disease tumor suppressor/Bromodomain-containing protein 9 (Homo sapiens); experiment: PROTAC activity at VHL/BRD9 in human Ri-1 cells assessed as remaining BRD9 protein level at 0.1 nM incubated for 8 hrs by Western blot analysis relative to control; assay type: cell-based; procedure, shortened: as §1
[26] = molecular target: T2, von Hippel-Lindau disease tumor suppressor/Bromodomain-containing protein 9 (Homo sapiens); experiment: PROTAC activity at VHL/BRD9 in human Ri-1 cells assessed as maximal degradation by Western blot analysis relative to control; assay type: cell-based; procedure, shortened: as §1
[27] = molecular target: T2, von Hippel-Lindau disease tumor suppressor/Bromodomain-containing protein 9 (Homo sapiens); experiment: PROTAC activity at VHL/BRD9 in human Ri-1 cells assessed as remaining BRD9 protein level at 10000 nM incubated for 2 hrs by Western blot analysis relative to control; assay type: cell-based; procedure, shortened: as §1
[28] = molecular target: T1, von Hippel-Lindau disease tumor suppressor/Bromodomain-containing protein 7 (Homo sapiens); experiment: PROTAC activity at VHL/BRD7 in human Ri-1 cells assessed as remaining BRD7 protein level at 10 nM incubated for 1 hrs by Western blot analysis relative to control; assay type: cell-based
[29] = molecular target: T2, von Hippel-Lindau disease tumor suppressor/Bromodomain-containing protein 9 (Homo sapiens); experiment: PROTAC activity at VHL/BRD9 in human Ri-1 cells assessed as remaining BRD9 protein level at 1 uM incubated for 2 hrs by Western blot analysis relative to control; assay type: cell-based; procedure, shortened: as §1
[30] = molecular target: T1, von Hippel-Lindau disease tumor suppressor/Bromodomain-containing protein 7 (Homo sapiens); experiment: PROTAC activity at VHL/BRD7 in human Ri-1 cells assessed as remaining BRD7 protein level at 10 nM incubated for 8 hrs by Western blot analysis relative to control; assay type: cell-based; procedure, shortened: as §1
[31] = molecular target: T1, von Hippel-Lindau disease tumor suppressor/Bromodomain-containing protein 7 (Homo sapiens); experiment: PROTAC activity at VHL/BRD7 in human Ri-1 cells assessed as remaining BRD7 protein level at 1 uM incubated for 2 hrs by Western blot analysis relative to control; assay type: cell-based

T2 sequence (P40337 whole entry, looked up): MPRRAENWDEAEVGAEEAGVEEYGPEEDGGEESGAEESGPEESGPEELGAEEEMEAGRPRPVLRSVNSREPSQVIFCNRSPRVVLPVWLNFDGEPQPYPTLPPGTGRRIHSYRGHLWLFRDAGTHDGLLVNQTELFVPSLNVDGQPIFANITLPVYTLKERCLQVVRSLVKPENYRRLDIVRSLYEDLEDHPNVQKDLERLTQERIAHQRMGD
T2 sequence (Q9H8M2 whole entry, looked up): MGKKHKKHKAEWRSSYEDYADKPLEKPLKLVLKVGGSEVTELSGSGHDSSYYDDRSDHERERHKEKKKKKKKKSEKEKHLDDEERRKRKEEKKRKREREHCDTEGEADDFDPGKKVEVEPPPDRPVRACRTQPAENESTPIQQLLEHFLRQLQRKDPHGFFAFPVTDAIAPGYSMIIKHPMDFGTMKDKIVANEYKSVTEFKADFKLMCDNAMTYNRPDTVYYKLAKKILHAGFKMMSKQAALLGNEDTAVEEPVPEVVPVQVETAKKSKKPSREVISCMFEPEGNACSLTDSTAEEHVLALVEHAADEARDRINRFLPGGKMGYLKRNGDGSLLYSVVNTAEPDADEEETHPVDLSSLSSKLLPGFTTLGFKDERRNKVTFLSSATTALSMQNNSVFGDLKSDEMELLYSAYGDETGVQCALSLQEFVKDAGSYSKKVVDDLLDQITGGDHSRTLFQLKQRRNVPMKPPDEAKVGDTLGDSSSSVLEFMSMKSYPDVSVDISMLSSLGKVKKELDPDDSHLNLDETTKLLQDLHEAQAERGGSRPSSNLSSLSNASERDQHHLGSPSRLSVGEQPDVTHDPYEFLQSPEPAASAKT
T1 sequence (P40337 whole entry, looked up): as the sequence (P40337 whole entry, looked up) above
T1 sequence (Q9NPI1 whole entry, looked up): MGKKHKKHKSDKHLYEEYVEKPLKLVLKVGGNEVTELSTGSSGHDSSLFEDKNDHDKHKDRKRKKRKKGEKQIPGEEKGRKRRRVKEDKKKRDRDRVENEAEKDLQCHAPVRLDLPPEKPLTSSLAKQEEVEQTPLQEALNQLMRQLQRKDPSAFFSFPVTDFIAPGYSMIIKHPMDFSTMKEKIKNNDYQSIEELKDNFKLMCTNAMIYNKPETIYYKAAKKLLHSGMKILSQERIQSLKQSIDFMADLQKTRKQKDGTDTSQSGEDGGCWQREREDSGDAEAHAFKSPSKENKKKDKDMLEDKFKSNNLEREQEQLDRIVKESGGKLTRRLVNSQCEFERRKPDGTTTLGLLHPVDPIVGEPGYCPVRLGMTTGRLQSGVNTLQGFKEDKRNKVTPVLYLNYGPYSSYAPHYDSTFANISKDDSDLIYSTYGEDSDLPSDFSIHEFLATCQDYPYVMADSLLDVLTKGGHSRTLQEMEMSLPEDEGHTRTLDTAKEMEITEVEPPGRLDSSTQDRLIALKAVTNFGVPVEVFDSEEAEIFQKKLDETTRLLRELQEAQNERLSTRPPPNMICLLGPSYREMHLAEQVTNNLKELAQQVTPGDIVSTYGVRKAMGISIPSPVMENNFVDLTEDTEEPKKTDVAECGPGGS
Chain of Von Hippel-Lindau disease tumor suppressor/Elongin B/Elongin C (Homo sapiens) (P40337 whole entry, looked up): as the sequence (P40337 whole entry, looked up) above
Chain of Von Hippel-Lindau disease tumor suppressor/Elongin B/Elongin C (Homo sapiens) (Q15369 whole entry, looked up): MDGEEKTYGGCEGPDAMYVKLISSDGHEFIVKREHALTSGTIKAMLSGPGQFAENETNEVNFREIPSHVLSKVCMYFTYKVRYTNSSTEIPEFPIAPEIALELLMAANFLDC
Chain of Von Hippel-Lindau disease tumor suppressor/Elongin B/Elongin C (Homo sapiens) (Q15370 whole entry, looked up): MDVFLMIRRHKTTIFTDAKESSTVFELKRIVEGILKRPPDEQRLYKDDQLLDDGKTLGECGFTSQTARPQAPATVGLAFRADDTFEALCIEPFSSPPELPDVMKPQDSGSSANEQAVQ

Work on COc1cc(-c2cn(C)c(=O)c3cnccc23)cc(OC)c1CN1CCN(CCCCCOc2cc(-c3scnc3C)ccc2CNC(=O)[C@@H]2C[C@@H](O)CN2C(=O)[C@@H](NC(=O)C2(F)CC2)C(C)(C)C)CC1 yielded a deltaG [1] of -21.7 kcal/mol, an Activity [2] of 7% and an Activity [3] of 2%. The Activity [4] was 40%, the Activity [5] was 75% and the Activity [6] was “Active”. It also gave an Activity [7] of 62%, an Activity [8] of 31% and an Activity [9] of 4%. For the same compound, the IC50 (A204) was 39.8 nM, the Activity [10] was 10% and the Activity [11] was 12%. For the same compound, the Activity [12] was “inactive”, the Activity [13] was “inactive” and the Activity [14] was 64%. For the same compound, the Activity [15] was 52%, the Activity [16] was “inactive” and the Stability [17] was “Stable”. For the same compound, the Stability [18] was “Stable”, the Activity [19] was “Active” and the Activity [20] was “Active”. For the same compound, the Activity [21] was 14%, the solubility kinetic [22] was no more than 100 µM and the Activity [23] was 98%. The Activity [24] was 31%, the Activity [25] was 80% and the Emax [26] was greater than 90%. For the same compound, the Activity [27] was 89%, the Activity [28] was 70% and the Activity [29] was 52%. For the same compound, the Activity [30] was 33% and the Activity [31] was 10%.
